# Rows were chosen to be rich in hits. Some 6.4% of all compounds tested hit in one or more screens of this group.
# TbMetRS inhib: blocks T. brucei methionyl-tRNA synthetase activity. inhibition, % at 11.9 µM. AID 624268. 360,000 compounds, 0.4% hits. purified T. brucei MetRS, ATP depletion, Kinase-Glo luminescence;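 active means inhibition above a per-plate cutoff of the control wells' mean inhibition plus 3 SD, cut at about 5.5% in these data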;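 further: 0% = DMSO wells median and 100% = median of wells with control inhibitor compound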
#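 Material: parasite MetRS enzyme / Replication: singlicate, one well per compound / Signal: luminescence of leftover ATP / Schedule: 2 h aminoacylation at 25 °C after 15 min preincubation / Medium: HEPES-MgCl2-KCl buffer plus DTT, spermine, BSA, pyrophosphatase / Doses: 11.9 µM single point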
# MPTP inh: inhibitors of mitochondrial permeability transition pore; isolated mouse mitochondria, Ca2+ swelling absorbance, 30 min; 360,000 compounds, 1.4% hits; inhibition, % at 10 µM; AID 602449;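 active means inhibition of 50% or more, scaled per plate between neutral and stimulator controls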;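 further: 0% = DMSO wells given calcium and 100% = 1 mM EGTA wells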
# WT yeast gro inh: growth inhibition of WT yeast, mitochondrial fusion screen; mitochondrial fusion phenotypic screen, WT strain; inhibition, % at 10 µM; 190,000 compounds, 2.1% hits; AID 1362; in the data active means inhibition above about 58%; tested in S. cerevisiae
# GRIN3A LBD mod: NR3A (human) ligand-binding domain modulation; NR3A LBD differential scanning fluorimetry, Tm shift; 0% = protein alone, 100% = glycine-bound protein; Tm shift relative to glycine control, % at 25 µM; 340,000 compounds, 2.5% hits; AID 1259313;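 active means melting temperature shift of at least 10% of the positive control shift, at one fixed dose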
# CHOP inh: blocks CHOP induction under ER stress | CHO-K1 CHOP-promoter luciferase, tunicamycin-induced, 15-18 h | inhibition, % at 10 µM | 220,000 compounds, 3.8% hits | AID 2732;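 active means compounds that reduced the stress-induced luciferase reporter signal by more than about 70% of percent inhibition, limit read from the data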;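 further: 0% = tunicamycin plus vehicle and 100% = wells without tunicamycin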
# EBV gp42 block: inhibitors of Epstein-Barr virus glycoprotein 42. 220,000 compounds, 0.42% hits. Q1HVG2. Fluorescence polarization binding assay, mP read-out. inhibition, % (tested at 21.74 µM). AID 1085; in the data active means inhibition above about 50%
# Target sequence (Q1HVG2 whole entry, looked up): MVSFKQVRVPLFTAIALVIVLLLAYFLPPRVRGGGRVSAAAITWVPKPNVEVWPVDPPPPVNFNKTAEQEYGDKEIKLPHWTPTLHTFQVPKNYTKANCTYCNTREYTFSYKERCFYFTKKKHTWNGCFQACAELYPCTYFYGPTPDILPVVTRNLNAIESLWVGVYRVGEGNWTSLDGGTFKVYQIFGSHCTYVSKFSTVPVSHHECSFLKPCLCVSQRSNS
# An asterisk follows results filed as active; / = no result given.
SMILES,TbMetRS inhib,MPTP inh,WT yeast gro inh,GRIN3A LBD mod,CHOP inh,EBV gp42 block
CCOC(=O)C1CCN(C(=O)COC(=O)/C=C/c2cccc(OC)c2OC)CC1,0,2,/,15*,/,/
O=C(COC(=O)CC(c1ccccc1)c1ccccc1)Nc1cccc(F)c1,-1,-1,-1,-3,6,15
CCn1c(CCC(=O)Nc2cc(F)ccc2C)nc2cc(S(=O)(=O)N(C)C)ccc21,0,2,1,1,1,2
O=C(CSC1=NS(=O)(=O)c2cc(Cl)ccc2N1)NCc1ccc(F)cc1,0,-2,/,-2,/,/
CN1CCC(N(C)S(=O)(=O)c2ccc(NC(=O)COc3ccc(F)cc3Cl)cc2)CC1,0,-1,/,0,/,/
CC(C)(NO)/C(=N\O)c1ccc(Cl)cc1,0,-1,21,1,29,-15
Cc1cccc(NC(=S)NCC23C=CC(O2)C2C(=O)N(c4ccc(Cl)cc4)C(=O)C23)c1 (configuration not stated),-1,7,12,12*,20,-9
O=C(Nc1cc(-c2nc3ccccc3s2)ccc1Cl)c1ccc2c(c1)OCO2,0,2,-6,2,-4,-6
CCn1cc2nc(SCC(=O)Nc3ccc(OC)c(OC)c3)n(Cc3ccc(OC)cc3)c(=O)c2n1,0,0,/,14*,/,/
O=C(OC1CSc2nc3ccccc3n2C1)c1ccco1 (configuration not stated),0,1,0,-1,24,-7
COCCCN1CC(=O)N2C(c3ccccc3)c3[nH]c4ccccc4c3C[C@H]2C1=O (some centres not stated),0,0,/,1,/,/
CCc1ccc(-c2cc(C(=O)N/N=C/c3c[nH]c4ccccc34)[nH]n2)cc1,-1,-2,-10,24*,89*,5
CCC(=O)NC(=S)Nc1ccc(NC(=O)COc2ccc(Cl)cc2Cl)cc1,1,0,/,3,90*,-9
On1cnnc1-c1ccccc1,-1,3,-14,11*,8,-24
Nc1nonc1-n1nnc(C(=O)N/N=C/c2ccc(OCc3ccccc3)cc2)c1COc1ccc(F)cc1,1,1,/,19*,41,-16
COc1ccccc1-c1ccc(NC2CCCC2)nn1,0,-1,-1,0,24,5
CCOC(=O)c1ccc2nc(NC(=O)c3ccco3)sc2c1,-2,-4,8,16*,0,-22
Cc1ccc(-c2cn(S(=O)(=O)c3ccc(C)cc3)nc2N)cc1,-1,1,-25,3,79*,-8
Fc1cccc2sc(Nc3nc4ccccc4s3)nc12,0,39,54,28*,85*,-22
O=C(CSc1nc2ccccc2s1)NNC(=S)Nc1ccccc1,0,3,27,-9,-7,12
O=C(/C=C/c1ccc(Cl)cc1)NC(=S)Nc1ccc(NC(=O)c2ccco2)cc1,-1,1,7,34*,-13,-26
Cc1cc(C)c(S(=O)(=O)N2CCC(C(=O)NCc3ccncc3)CC2)c(C)c1,0,-1,/,0,/,/
O=C(NC(=S)NCCC1=CCCCC1)c1ccccc1Br,0,1,64*,-9,65,-8
COc1ccc2cc(C(=O)Nc3ccc(O)cc3)sc(=O)c2c1OC,-1,1,9,31*,3,-1
COc1cccc2sc(Nc3nc(-c4ccncc4)cs3)nc12,0,-4,6,-2,-24,4
COc1cc2c(cc1NC(=O)COC(=O)c1ccccc1)oc1ccccc12,/,/,-47,/,4,-29
O=C(O)c1ccc(N/N=C/C=C/c2ccccc2)cc1,0,1,/,4,-21,7
CC(C)[C@H](NC(=O)NCCc1ccc(F)cc1)C(=O)O,-2,6,0,2,23,-22
CCOc1ccc(S(=O)(=O)N2CCCCC2)cc1NC(=O)Cc1ccc(OC)cc1,0,3,/,/,/,/

# Compound activity: PubChem, several laboratories
